Data set [1] relates to Influenza A virus. In words: Protection against Influenza A/HK/68 virus infected BALB/c mouse assessed as survival at 0.05 mg/kg, intranasal administered 2 days prior to influenza challenge measured after 21 days. The format is functional. Conditions: inhaled or nasal. Put shortly:
(§1)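 Female/male unspecified BALB/c mice, 8 per group, given compound intranasally in 0.2% aqueous triethanolamine vehicle 2 days before intranasal influenza challenge. Vehicle-only group as control. Read-out is percent survival, recorded over 21 days after viral challenge.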

Data set [2] concerns the target T1, Toll-like receptor 4 (Homo sapiens, UniProt O00206). Nature of the data set: Antagonist activity at TLR4 in human PBMC assessed as inhibition of LPS-stimulated TNFalpha production pre-incubated for 30 mins before LPS challenge measured after 18 hrs by ELISA. The data set is classed as functional. The method, boiled down: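 Adherence-isolated human monocytes were preincubated with compound for 30 min, then stimulated with 100 ng/mL E. coli LPS. Supernatant TNF-α was measured by ELISA after 18 h. IC50 was fitted with a four-parameter logistic dose–response model.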

The target in data set [3] is T1, Toll-like receptor 4. Nature of the data set: Agonist activity at TLR4 in human PBMC assessed as induction of TNFalpha production after 18 hrs by sandwich ELISA. The format is functional. The method, boiled down: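 Human monocytes were isolated by 2 h adherence to tissue-culture plates. They were exposed to compound over a 0–10,000 range in 0.2% aq triethanolamine (TEOA) for 18 h. TNF-α in supernatants was measured by sandwich ELISA. Data are three replicate samples from one of three donors. ED50 was fitted with a four-parameter logistic dose–response model.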
For orientation: In an ELISA, binding on a coated surface is turned into a signal by an enzyme label.

Data set [4] relates to Influenza A virus. In words: Protection against Influenza A/HK/68 virus infected BALB/c mouse assessed as survival at 0.5 mg/kg, intranasal administered 2 days prior to influenza challenge measured after 21 days. The format is functional. The following applies: inhaled or nasal. The method, boiled down:
as §1

The test system of data set [5] is Listeria monocytogenes. Nature of the data set: Protection against Listeria monocytogenes infected iv dosed BALB/c mouse assessed as reduction in splenic bacteria administered 2 days prior to bacterial challenge measured after 2 days. The data set is classed as functional, organism-based. The method, boiled down:
(§2)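 BALB/c mice got AGP iv in 100 µL of 0.2% aq TEOA 2 days before iv challenge with 10^5 L. monocytogenes. Two days after challenge, splenic CFUs were counted by serial dilution of homogenates. Log10 relative protection is control-group log10 CFU/spleen minus test-group log10 CFU/spleen.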

The subject of data set [6] is Influenza A virus. Nature of the data set: Protection against Influenza A/HK/68 virus infected BALB/c mouse assessed as survival at 5 mg/kg, intranasal administered 2 days prior to influenza challenge measured after 21 days. The format is functional. The following applies: inhaled or nasal. The method, boiled down: as §1
For data set [7], the system named is Influenza A virus. Nature of the data set: Protection against Influenza A/HK/68 virus infected BALB/c mouse assessed as survival at 0.005 mg/kg, intranasal administered 2 days prior to influenza challenge measured after 21 days. The following applies: inhaled or nasal. The data set is classed as functional. The method, boiled down:
as §1

A further data set deals with Mus musculus. In words: Inhibition of LPS-induced serum TNFalpha production in iv dosed BALB/c mouse after 1.5 hrs by ELISA. The format is functional, organism-based. The method, boiled down: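 BALB/c mice (n = 3) were given 5 ng LPS iv, either alone or together with 0.2% TEOA vehicle or test compound. Serum was collected 1.5 h post-injection and TNF-α was measured by ELISA.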

Data set [8] has as its system Listeria monocytogenes. Nature of the data set: Inhibition of CRX-527-mediated protection against Listeria monocytogenes infected iv dosed BALB/c mouse administered 2 days prior to bacterial challenge measured after 2 days. The data set is classed as organism-based. The following applies: in vivo, 48 h. The method, boiled down: as §2

pIC50: −log10 of the molar value. Activity calls are given as the source filed them. The rule behind the calls is not given here.

T1 sequence (O00206 whole entry): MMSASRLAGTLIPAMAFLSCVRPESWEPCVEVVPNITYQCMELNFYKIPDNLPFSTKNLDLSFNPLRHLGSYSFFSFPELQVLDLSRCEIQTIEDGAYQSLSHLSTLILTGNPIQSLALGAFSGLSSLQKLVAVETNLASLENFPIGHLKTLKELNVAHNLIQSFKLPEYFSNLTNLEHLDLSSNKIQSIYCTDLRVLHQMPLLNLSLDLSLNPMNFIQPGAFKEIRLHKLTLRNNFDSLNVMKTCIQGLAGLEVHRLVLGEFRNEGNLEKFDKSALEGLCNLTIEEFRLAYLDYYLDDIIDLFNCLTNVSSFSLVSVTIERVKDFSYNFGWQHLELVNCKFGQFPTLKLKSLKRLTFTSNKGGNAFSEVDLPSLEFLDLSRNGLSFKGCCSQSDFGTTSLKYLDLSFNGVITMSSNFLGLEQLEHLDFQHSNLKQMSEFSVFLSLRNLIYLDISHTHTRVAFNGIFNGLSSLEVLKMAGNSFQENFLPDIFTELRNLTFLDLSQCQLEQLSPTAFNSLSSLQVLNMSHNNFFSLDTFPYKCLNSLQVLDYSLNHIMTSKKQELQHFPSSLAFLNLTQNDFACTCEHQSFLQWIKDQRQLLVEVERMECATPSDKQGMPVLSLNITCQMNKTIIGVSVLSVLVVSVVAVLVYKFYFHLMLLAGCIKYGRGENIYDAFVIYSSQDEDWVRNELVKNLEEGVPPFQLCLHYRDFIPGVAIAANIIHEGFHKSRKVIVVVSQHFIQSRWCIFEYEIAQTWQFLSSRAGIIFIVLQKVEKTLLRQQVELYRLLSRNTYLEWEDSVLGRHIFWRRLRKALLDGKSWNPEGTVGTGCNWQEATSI

Regarding `CCCCCCCCCCC[C@H](CC(=O)N[C@H]1[C@H](OC[C@H](NC(=O)C[C@@H](CCCCCCCCCCC)OC(=O)CCCCCCCCC)C(=O)O)O[C@H](CO)[C@@H](OP(=O)(O)O)[C@@H]1OC(=O)C[C@@H](CCCCCCCCCCC)OC(=O)CCCCCCCCC)OC(=O)CCCCCCCCC`, the survival at 0.05 mg/kg in the data set on Influenza A virus [1] was determined as 70%. In addition, the result at Toll-like receptor 4 [2] was inactive. Also, the ED50 on Toll-like receptor 4 [3] worked out at 0.39 nM. Also, the survival at 0.5 mg/kg in the data set with Influenza A virus [4] came to 70%. In addition, the outcome with Listeria monocytogenes [5] was Active. Besides, the survival at 5 mg/kg in the data set with Influenza A virus [6] amounted to 100%. Further, the survival at 0.005 mg/kg in the data set with Influenza A virus [7] was 30%.
In the case of `CCCCCCCCCCC[C@H](CC(=O)N[C@H]1[C@H](OC[C@H](NC(=O)C[C@@H](CCCCCCCCCCC)OCCCCCC)C(=O)O)O[C@H](CO)[C@@H](OP(=O)(O)O)[C@@H]1OC(=O)C[C@@H](CCCCCCCCCCC)OCCCCCC)OCCCCCC`, the outcome in the data set with Mus musculus and on Toll-like receptor 4 [3] was inactive. The Activity result in the data set on Listeria monocytogenes [8] is listed as “Not Active”. For the same compound, at Toll-like receptor 4 [2], the pIC50 was 8.28.
In the case of `CCCCCCCCCCC[C@H](CC(=O)N[C@H]1[C@H](OC[C@H](NC(=O)C[C@@H](CCCCCCCCCCC)OCCCCCCCCCC)C(=O)O)O[C@H](CO)[C@@H](OP(=O)(O)O)[C@@H]1OC(=O)C[C@@H](CCCCCCCCCCC)OCCCCCCCCCC)OCCCCCCCCCC`, the survival at 0.05 mg/kg in the data set with Influenza A virus [1] stood at 60%. Besides, the outcome at Toll-like receptor 4 [2] was inactive. In addition, at Toll-like receptor 4 [3], the ED50 amounted to 0.17 nM. Moreover, the survival at 0.5 mg/kg in the data set on Influenza A virus [4] is 80%. In addition, the outcome in the data set on Listeria monocytogenes [5] was Active. Further, in the data set on Influenza A virus [6], the survival at 5 mg/kg was found to be 100%. Also, in the data set on Influenza A virus [7], the survival at 0.005 mg/kg is 20%.
In the case of `CCCCCCCCCCC[C@H](CC(=O)N[C@H]1[C@H](OC[C@H](NC(=O)C[C@@H](CCCCCCCCCCC)OC(=O)CCCCC)C(=O)O)O[C@H](CO)[C@@H](OP(=O)(O)O)[C@@H]1OC(=O)C[C@@H](CCCCCCCCCCC)OC(=O)CCCCC)OC(=O)CCCCC`, the outcome with Mus musculus was Active. In addition, the Activity entry with Listeria monocytogenes [8] is listed as “Dose-dependent effect”. Besides, the pIC50 at Toll-like receptor 4 [2] is 8.62. For the same compound, the outcome on Toll-like receptor 4 [3] was inactive.

In general, pIC50 refers to −log10 of the IC50, conventionally taken in molar units.

The values above are taken from ChEMBL document CHEMBL1152248, “The 'Ethereal' nature of TLR4 agonism and antagonism in the AGP class of lipid A mimetics” (Bioorg Med Chem Lett, 2008).
